Measured values: ChEMBL document CHEMBL4359848, “Merging memantine and ferulic acid to probe connections between NMDA receptors, oxidative stress and amyloid-β peptide in Alzheimer's disease” (Eur J Med Chem, 2019)
Activity calls are given as the source filed them. No cut-off for these calls is given here.

How the values were obtained:
[1] = target: Glutamate NMDA receptor; GRIN1/GRIN2A (Homo sapiens, UniProt Q05586+Q12879); experiment: Antagonist activity at GluN1a/GluN2A (unknown origin) expressed in Xenopus laevis oocytes at -60 mV holding potential by voltage clamp method; format: cell-based
Sequence of Glutamate NMDA receptor; GRIN1/GRIN2A (Q12879 whole entry, other chains not shown, the tested form may be a part): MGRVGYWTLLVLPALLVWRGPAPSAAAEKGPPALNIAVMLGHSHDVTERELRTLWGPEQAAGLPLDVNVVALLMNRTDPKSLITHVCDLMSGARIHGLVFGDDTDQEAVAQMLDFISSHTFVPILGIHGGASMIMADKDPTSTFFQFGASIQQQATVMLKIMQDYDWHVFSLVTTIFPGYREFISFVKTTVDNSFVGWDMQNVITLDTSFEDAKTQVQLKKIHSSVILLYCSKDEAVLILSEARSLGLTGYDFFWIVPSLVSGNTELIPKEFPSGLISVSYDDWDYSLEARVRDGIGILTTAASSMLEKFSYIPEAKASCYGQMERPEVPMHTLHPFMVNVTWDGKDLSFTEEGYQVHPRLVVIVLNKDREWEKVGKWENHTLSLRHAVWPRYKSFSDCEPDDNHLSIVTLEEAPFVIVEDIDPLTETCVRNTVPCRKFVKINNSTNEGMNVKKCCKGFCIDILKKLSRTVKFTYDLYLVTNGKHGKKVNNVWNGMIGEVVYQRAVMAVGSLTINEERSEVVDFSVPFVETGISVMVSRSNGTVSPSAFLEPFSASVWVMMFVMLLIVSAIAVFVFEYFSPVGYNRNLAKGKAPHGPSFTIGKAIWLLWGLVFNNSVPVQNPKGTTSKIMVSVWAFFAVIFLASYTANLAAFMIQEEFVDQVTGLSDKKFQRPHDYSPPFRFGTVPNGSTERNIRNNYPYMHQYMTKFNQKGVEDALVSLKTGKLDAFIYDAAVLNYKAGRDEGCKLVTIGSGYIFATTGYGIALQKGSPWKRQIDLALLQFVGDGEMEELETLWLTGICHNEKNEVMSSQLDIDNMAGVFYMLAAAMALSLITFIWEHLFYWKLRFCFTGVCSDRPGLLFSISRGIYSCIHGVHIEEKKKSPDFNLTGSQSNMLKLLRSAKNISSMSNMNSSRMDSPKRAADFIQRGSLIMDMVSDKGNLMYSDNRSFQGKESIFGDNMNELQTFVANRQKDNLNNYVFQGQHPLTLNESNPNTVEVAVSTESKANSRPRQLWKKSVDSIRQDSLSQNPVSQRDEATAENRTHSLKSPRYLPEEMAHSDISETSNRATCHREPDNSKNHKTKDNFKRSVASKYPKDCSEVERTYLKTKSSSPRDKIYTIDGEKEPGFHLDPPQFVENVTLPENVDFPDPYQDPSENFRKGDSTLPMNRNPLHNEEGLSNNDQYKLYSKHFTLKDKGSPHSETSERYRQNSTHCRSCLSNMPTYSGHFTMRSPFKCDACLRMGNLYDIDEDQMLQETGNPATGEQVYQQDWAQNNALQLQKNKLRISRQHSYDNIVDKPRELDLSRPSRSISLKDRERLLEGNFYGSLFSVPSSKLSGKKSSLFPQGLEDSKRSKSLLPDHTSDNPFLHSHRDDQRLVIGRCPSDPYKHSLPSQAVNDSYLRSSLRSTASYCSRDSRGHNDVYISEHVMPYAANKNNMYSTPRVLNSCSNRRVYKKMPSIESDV
Summary of the method: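 Rat-free detail absent; GluN1-1a/GluN2A cRNA (1:1 by weight) injected into defolliculated oocytes, kept 3–4 days at 18 °C in modified Barth's media. Two-electrode voltage clamp at -60 mV, perfusion with 96 mM NaCl, 2 mM KCl, 1.8 mM CaCl2, 10 mM HEPES pH 7.5. Currents evoked by 100 μM NMDA + 10 μM glycine; compound 0.01–100 μM added at steady state until new plateau; % control fit to Hill equation for IC50; ≥5 oocytes.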

SH-SY5Y [2] = experiment: Cytoprotective activity in human SH-SY5Y cells assessed as increase in HO1 mRNA expression level at 10 uM incubated for 6 hrs by RT-PCR analysis relative to control; format: functional
Summary of the method: (§1)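 SH-SY5Y cells in EMEM/F-12 (1:1) with 10% heat-inactivated FBS, 37 °C, 5% CO2, exposed 6 h to 10 μM compound, final DMSO <0.1%. Total RNA extracted and Nrf2 and HO-1 mRNA quantified by real-time RT-PCR with GAPDH as endogenous reference. Mean ± SEM, experiments repeated at least three times.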

SH-SY5Y [3] = experiment: Cytoprotective activity in human SH-SY5Y cells assessed as increase in Nrf2 mRNA expression level at 10 uM incubated for 6 hrs by RT-PCR analysis; format: functional, cell-based; summary of the method: as §1
Homo sapiens = species on record: Homo sapiens; experiment: Activation of alpha secretase in human H4 cells harboring swedish mutant form of APP assessed as increase in sAPPalpha protein level at 10 uM incubated for 24 hrs by Western blot analysis
H4 [4] = experiment: Cytotoxicity against human H4 cells harboring swedish mutant form of APP assessed as reduction in cell viability up to 20 uM incubated for 24 hrs by MTT assay; format: cell-based; details: h4, 24 h
SH-SY5Y [5] = experiment: Neuroprotective activity in human SH-SY5Y cells assessed as reduction in H2O2-induced intracellular ROS formation at 10 uM and measured for 30 to 300 mins by DCFH-DA staining based assay; format: functional, cell-based
Summary of the method: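 SH-SY5Y cells loaded with 25 μM DCFH-DA for 45 min, then given 10 μM compound together with 300 μM H2O2. Fluorescence read at ex 485/em 530 nm over 30–300 min. Compared against H2O2 alone by Dunnett's test.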

SH-SY5Y [6] = experiment: Neuroprotective activity in human SH-SY5Y cells assessed as reduction in H2O2-induced intracellular ROS formation at 10 uM preincubated for 24 hrs followed H2O2 addition and measured after 10 to 90 mins by DCFH-DA staining based assay; format: functional, cell-based
Summary of the method: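 SH-SY5Y cells pretreated 24 h with 10 μM compound, then loaded with 25 μM DCFH-DA for 45 min and challenged with 300 μM H2O2. Fluorescence (485/530 nm) followed from 10 to 90 min. Compared against H2O2 alone by Dunnett's test.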

H4 [7] = experiment: Effect on total intracellular APP in human H4 cells harboring swedish mutant form of APP assessed as change in full length APP protein level at 10 uM incubated for 24 hrs by Western blot analysis; format: cell-based; details: h4, 24 h
Summary of the method: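 H4 cells bearing Swedish APP, kept in DMEM/10% FBS under hygromycin B and blasticidin S selection, treated 24 h with 10 μM. Lysates analysed by Western blot for full-length APP. Densitometry normalized to α-tubulin. One-way ANOVA with post-hoc test.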

SH-SY5Y [8] = experiment: Cytoprotective activity in human SH-SY5Y cells assessed as increase in HO1 protein level at 20 uM incubated for 24 hrs by Western blot analysis; format: functional
Summary of the method: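 SH-SY5Y human neuroblastoma cells (EMEM/Ham's F-12 with 10% heat-inactivated FBS, 37 °C, 5% CO2) treated 24 h at 10 or 20 μM, compound diluted from DMSO stock (final DMSO <0.1%). Whole-cell lysates in Tris/NaCl/EDTA/Triton buffer, SDS-PAGE and PVDF blot probed with anti-HO-1. Tubulin served as loading control, ECL detection, densitometry given as % of untreated control.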

SH-SY5Y [9] = experiment: Cytotoxicity against human SH-SY5Y cells assessed as reduction in cell viability up to 20 uM incubated for 24 hrs by MTT assay; format: cell-based
Summary of the method: (§2)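 SH-SY5Y cells plated at 2.5×10^4 per well and exposed 24 h to 1–50 μM. MTT at 1 mg/mL in complete medium for 4 h, then SDS solubilisation for 24 h and absorbance read. Viability given as % of untreated control. Dunnett's test, n = 3.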

SH-SY5Y [10] = experiment: Cytoprotective activity in human SH-SY5Y cells assessed as increase in HO1 protein level incubated for 24 hrs by Western blot analysis; format: functional, cell-based
Summary of the method: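 SH-SY5Y cells treated 24 h at 10 or 20 μM. Cells washed in ice-cold PBS, lysed in Tris/NaCl/EDTA/Triton buffer, equal protein run on reducing SDS-PAGE, blotted to PVDF. Probed with anti-HO-1 (1:1000), β-tubulin as loading control, ECL detection. Densitometry expressed as % of control ± SEM.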

SH-SY5Y [11] = experiment: Cytotoxicity against human SH-SY5Y cells assessed as reduction in cell viability up to 50 uM incubated for 24 hrs by MTT assay; format: cell-based; summary of the method: as §2

Row | Structure (SMILES) | IC50 [1] | Activity (SH-SY5Y [2]) | Activity (SH-SY5Y [3]) | activation (Homo sapiens) | Activity (H4 [4]) | Activity (SH-SY5Y [5]) | Activity (SH-SY5Y [6]) | Activity (H4 [7]) | fold change (FC) (SH-SY5Y [8]) | Activity (SH-SY5Y [9]) | Activity (SH-SY5Y [10]) | Activity (SH-SY5Y [11])
1 | COc1cc(/C=C/C(=O)NCCCNC(=O)C23CC4(C)CC(C)(CC(N)(C4)C2)C3)ccc1O | > 100 µM | – | – | – | – | – | – | – | – | – | – | –
2 | COc1cc(/C=C/C(=O)NCCCCNC(=O)C23CC4(C)CC(C)(CC(N)(C4)C2)C3)ccc1O | > 100 µM | – | – | – | – | – | – | – | – | – | – | –
3 | COc1cc(/C=C/C(=O)NCCCCCCNC23CC4CC(C)(CC(C)(C4)C2)C3)ccc1O | 6.9 µM | 150% | Active | Active | Non-Toxic | Active | Active | Non-Toxic | 2 | Non-Toxic | Dose-dependent effect | –
4 | COc1cc(/C=C/C(=O)O)ccc1O [FERULATE] | – | inactive | inactive | inactive | – | Active | Active | – | – | Non-Toxic | – | Non-Toxic
5 | COc1cc(/C=C/C(=O)NCCCCNC23CC4CC(C)(CC(C)(C4)C2)C3)ccc1O | 23.9 µM | inactive | inactive | inactive | Non-Toxic | Active | Active | Non-Toxic | – | Non-Toxic | – | Non-Toxic
6 | COc1cc(/C=C/C(=O)NCCNC(=O)C23CC4(C)CC(C)(CC(N)(C4)C2)C3)ccc1O | > 100 µM | – | – | – | – | – | – | – | – | – | – | –
7 | COc1cc(/C=C/C(=O)NCCCNC23CC4CC(C)(CC(C)(C4)C2)C3)ccc1O | > 100 µM | – | – | – | – | – | – | – | – | – | – | –
8 | COc1cc(/C=C/C(=O)NCCCCCNC23CC4CC(C)(CC(C)(C4)C2)C3)ccc1O | 14.1 µM | inactive | inactive | inactive | Non-Toxic | Active | Active | Non-Toxic | – | Non-Toxic | – | –
